Results: article PMC7744370 (European journal of medicinal chemistry, 2020)

How the values were obtained:
[1] = system: dopamine receptors (subtypes D1-D5); experiment: Primary binding assay at dopamine receptors; settings: 10 μM
Outline: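 Primary binding screen across a CNS GPCR panel, run through the NIMH screening programme at UNC Chapel Hill. Test compound at 10 μM; read-out is % inhibition as mean ± SEM of four independent experiments. Ki was not evaluated for receptors with under 50% activity.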

serotonin receptors = experiment: Primary binding assay at serotonin receptors; settings: 10 μM
Outline: (§1)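 […] primary binding screen across a panel of brain-expressed CNS receptors, including GPCRs, with test compound at 10 μM. The read-out is % inhibition of binding at each receptor, reported as mean ± SEM of four independent experiments. Receptors are grouped by >50% and >90% inhibition.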

[2] = In vivo BBB permeability, plasma and brain distribution by LC-MS/MS; set-up: species or system C57 mice
Outline: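 Male and female C57 mice, 8 weeks old and about 20 g, received a single i.p. 10 mg/kg dose of test compound in 2.5% ethanol, 2.5% DMSO, 5% Tween 80, 25% PEG 400 and 65% PBS. Blood was drawn under anaesthesia at 0, 0.5, 1, 6, 24 and 48 h. Brains were taken after cardiac perfusion and homogenised in PBS (1:3 w/v). Samples were acetonitrile-precipitated with internal standard and quantified by positive-ESI MRM LC-MS/MS against blank-matrix calibration curves. Results are mean ± SEM of 2–4 experiments.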

[3] = Liver microsomal stability; assay type: in vitro ADME; settings: rat liver microsomes, up to 60 minutes, compared with PFL
Outline: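 Pooled male Sprague-Dawley rat liver microsomes were diluted to a 6.2% mixture in warm potassium-phosphate buffer. Test compound, diluted to 5 μM from a DMSO stock, was mixed with NADPH regenerating solution and prewarmed to 37 °C. Microsomes were then added and incubated 1 h at 37 °C with shaking. Aliquots at 0, 5, 15, 30 and 60 min were quenched in ice-cold acetonitrile, centrifuged at 4 °C and analysed by LC-MS/MS. Percent remaining was calculated from peak-area ratios versus T=0. Results are mean ± SEM, three experiments in triplicate.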

dopamine transporter = dopamine transporter (Homo sapiens, UniProt Q01959); experiment: NIMH PDSP binding assay at dopamine transporter
dopamine transporter, sequence (Q01959 whole entry): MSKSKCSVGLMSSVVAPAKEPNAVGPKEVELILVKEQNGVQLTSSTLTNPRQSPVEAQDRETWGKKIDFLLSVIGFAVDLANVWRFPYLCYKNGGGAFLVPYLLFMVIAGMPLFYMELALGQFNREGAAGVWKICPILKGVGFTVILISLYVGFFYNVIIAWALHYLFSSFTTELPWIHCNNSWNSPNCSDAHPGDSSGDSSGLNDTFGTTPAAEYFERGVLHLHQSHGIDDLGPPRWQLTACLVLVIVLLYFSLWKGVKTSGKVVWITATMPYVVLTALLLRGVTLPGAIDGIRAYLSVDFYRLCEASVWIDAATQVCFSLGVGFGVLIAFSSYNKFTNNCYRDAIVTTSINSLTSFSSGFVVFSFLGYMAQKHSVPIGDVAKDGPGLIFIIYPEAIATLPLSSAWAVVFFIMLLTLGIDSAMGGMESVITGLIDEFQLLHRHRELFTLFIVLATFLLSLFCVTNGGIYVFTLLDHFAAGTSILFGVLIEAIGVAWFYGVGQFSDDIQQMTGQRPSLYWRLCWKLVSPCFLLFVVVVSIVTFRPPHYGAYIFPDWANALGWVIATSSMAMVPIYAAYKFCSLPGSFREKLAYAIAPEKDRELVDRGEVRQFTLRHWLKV

MDA-MB-231 cells [4] = experiment: Induction of apoptosis in MDA-MB-231 cells; assay type: cell-based, human; settings: 1 μM, 48 hours
MDA-MB-231 cells [5] = experiment: Cell cycle analysis in MDA-MB-231 cells; assay type: cell-based, human
caspase-3 = experiment: Caspase-3 cleavage; assay type: cell-based, human; settings: MDA-MB-231
Outline: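 MDA-MB-231 cells, grown in DMEM with 10% heat-inactivated FBS at 37 °C and 5% CO2, were exposed to test compound for 48 h and lysed on ice in RIPA buffer with protease/phosphatase inhibitors. Equal protein was run on SDS-PAGE and blotted to PVDF. Blots were probed for cleaved caspase-3 and total caspase-3 (1:1000), with β-tubulin (1:2000) as loading control. Detection used goat anti-rabbit HRP secondary and chemiluminescence; bands were quantified by densitometry.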

FGFR1 = experiment: pFGFR1 immunoblot in MDA-MB-231 cells with and without bFGF; assay type: cell-based, human; settings: 3 μM and 6 μM, in the presence of bFGF, 48 hours
Outline: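 Phospho-FGFR1 (1:1000) western blot used MDA-MB-231 lysates after 48 h exposure to test compound, with or without the natural ligand bFGF. Lysis was on ice in RIPA buffer with protease/phosphatase inhibitors, followed by SDS-PAGE of equal protein and transfer to PVDF. β-tubulin (1:2000) served as loading control. Detection used HRP anti-rabbit secondary and chemiluminescence, then band densitometry; n = 3.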

[6] = system: MDA-MB-231 triple-negative breast cancer cells; experiment: MTT cytotoxicity assay on MDA-MB-231 cells; assay type: cell-based, human
Outline: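 MDA-MB-231 cells were kept in DMEM with 10% heat-inactivated FBS and antibiotic-antimycotic at 37 °C, 5% CO2, and tested for mycoplasma. Cells were seeded at 8000/well, grown 24 h, then screened at 20 μM. Dose series of 0–25 μM were given in 2% FBS DMEM with 0.1% final DMSO for 48 h. MTT (0.5 mg/mL) was added for 2 h at 37 °C, formazan dissolved in DMSO and read at 570 nm. IC50 was fitted from three independent experiments.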

[7] = system: GPCRs expressed in the brain; experiment: Primary binding assay at selected CNS receptors; settings: 10 μM
Outline: as §1

With `O=C(NCCCCC(c1ccc(F)cc1)c1ccc(F)cc1)Nc1ccc(Cl)cc1` [4a, 1-(5,5-bis(4-fluorophenyl)pentyl)-3-(4-chlorophenyl)urea] the “interaction with dopamine receptors (subtypes D1-D5)” value [1] was “no significant interaction”, the “activity at serotonin receptors” value (serotonin receptors) was “no activity at serotonin receptors, except for 5HT-2C” and the Tmax ([2]; both, C57, mouse, in vivo, ip, 10 mg/kg) was 1 h. The “ability to cross the BBB in vivo” value ([2]; mice, 10 mg/kg i.p.) was “retained activity to cross the BBB” and the peak concentration ([2]; mice, 10 mg/kg single i.p., plasma and brain (Fig. 3)) was “approximately 1000 nM”.
In the case of `O=C(NCCCCC(c1ccc(F)cc1)c1ccc(F)cc1)Nc1ccc(Cl)c(C(F)(F)F)c1` [4l, 1-(5,5-bis(4-fluorophenyl)pentyl)-3-(4-chloro-3-(trifluoromethyl)phenyl)urea], the “metabolic stability in liver microsomes” value [3] is reported as “preferred metabolic stability over PFL”.
In the case of `CC(=O)Nc1cc(NC(=O)NCCCCC(c2ccc(F)cc2)c2ccc(F)cc2)ccc1Cl` [4o, N-(5-(3-(5,5-bis(4-fluorophenyl)pentyl)ureido)-2-chlorophenyl)acetamide], the “decrease in affinity to DAT compared to 4l” value (dopamine transporter) is reported as 100 fold.
For `O=C(NCCCCC(c1ccc(F)cc1)c1ccc(F)cc1)Nc1ccc([N+](=O)[O-])c(C(F)(F)F)c1` [4q, 1-(5,5-bis(4-fluorophenyl)pentyl)-3-(4-nitro-3-(trifluoromethyl)phenyl)urea], the “metabolic stability in liver microsomes” value [3] was “preferred metabolic stability over PFL”, the induction of apoptosis (MDA-MB-231 cells [4]) was “significant induction of apoptosis” and the “effect on cell cycle” value (MDA-MB-231 cells [5]) was “did not affect the cell cycle”. For the same molecule, the “caspase-3 cleavage and activation” value (caspase-3) was “capable of caspase-3 cleavage and activation” and the “phosphorylation of FGFR1” value (FGFR1) was “completely abrogated phosphorylation of FGFR1”.
With `O=C(NCCCCC(c1ccc([N+](=O)[O-])cc1)c1ccc([N+](=O)[O-])cc1)Nc1ccc(Cl)c(C(F)(F)F)c1` [8g, 1-(5,5-bis(4-nitrophenyl)pentyl)-3-(4-chloro-3-(trifluoromethyl)phenyl)urea] the “optimization of cytotoxicity relative to hit molecule 4a” value [6] was 6 fold.
With `O=C(Nc1ccc(Cl)c(C(F)(F)F)c1)N1CCC(CC(c2ccc(F)cc2)c2ccc(F)cc2)CC1` [19b, 4-(2,2-bis(4-fluorophenyl)ethyl)-N-(4-chloro-3-(trifluoromethyl)phenyl) piperidine-1 carboxamide] the “DAT inhibitory activity (in words)” value (dopamine transporter) was “abolished DAT activity”.
With `OC1(c2ccc(Cl)c(C(F)(F)F)c2)CCN(CCCC(c2ccc(F)cc2)c2ccc(F)cc2)CC1` [PFL, penfluridol] the “number of receptors (GPCRs) inhibited at the level above 50%” value [7] was 28.
With `CN(CCCCC(c1ccc(F)cc1)c1ccc(F)cc1)C(=O)N(C)c1ccc(Cl)c(C(F)(F)F)c1` [compound 15, 1-(5,5-bis(4-fluorophenyl)pentyl)-3-(4-chloro-3-(trifluoromethyl)phenyl)-1,3-dimethylurea] the “DAT inhibitory activity (in words)” value (dopamine transporter) was “inactive as a DAT inhibitor”.
